The values below come from ChEMBL document CHEMBL2086240, “Enhanced cellular uptake and in vitro antitumor activity of short-chain fatty acid acylated daunorubicin-GnRH-III bioconjugates” (Eur J Med Chem, 2012).

Data set [1] has as its system MCF7. The data set can be described thus: Cellular uptake in human MCF7 cells at 100 uM after 6 hrs by flow cytometer. In kind it is ADME, cell-based. Conditions: mcf7, 6 h; call rule not given here. The essentials: (§1)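 Cells were seeded at 1 x 10^5 per well and grown 24 h. MCF-7 were kept in DMEM and HT-29 in RPMI-1640, each with 10% FCS, at 37°C and 5% CO2. Cells were exposed to bioconjugate in serum-free medium (0.16–100 µM) for 6 h at 37°C, then detached with trypsin/EDTA. Flow cytometry gave % daunorubicin-positive living cells; duplicates, two independent experiments, mean ± SD.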

A short description of data set [2]: Metabolic stability […] assessed as alpha-chymotrypsin-mediated compound degradation after 6 hrs by LC-MS analysis. The class given is ADME, cell-free. The conditions noted are these: read-out: Drug degradation. The essentials:
(§2)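 Digestion with α-chymotrypsin at an enzyme:substrate ratio of 1:50 (w/w) in 100 mM Tris-HCl/10 mM CaCl₂, pH 7.8, at 25°C. Aliquots taken at 5 min and 1, 2, 4, 6, 8 and 24 h, quenched with acetic acid, and analysed by LC-MS for intact conjugate and cleavage fragments.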

Data set [3] is described as follows: Chemical stability of the compound in serum-free DMEM cell culture media after 6 hrs by RP-HPLC analysis. In kind it is physicochemical. The essentials: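 Conjugate dissolved in water (20% of final volume), then diluted with serum-free DMEM to a final 0.5 mg/mL. Incubated at 37°C for 6 h with hourly sampling. Monitored by analytical RP-HPLC on a C18 or CN column, gradient of 0.1% TFA water/MeCN, detection at 220 nm.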

A further data set deals with Serum. The data set can be described thus: Metabolic stability […] assessed as alpha-chymotrypsin-mediated compound degradation after 24 hrs by LC-MS analysis. The class given is ADME, cell-free. The essentials:
as §2

Data set [4] is described as follows: Drug metabolism in rat liver lysosomal homogenate after 24 hrs by LC-MS analysis. In kind it is ADME, tissue-based. Conditions: tissue homogenate. The essentials: (§3)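 Conjugate at 0.1 µg/µL in 0.2 M NaOAc pH 5.0, mixed 1:1 (w/w) with rat liver lysosomal homogenate (protein 17.4 µg/µL by BCA). Incubated at 37°C; aliquots taken at 5 min and 1, 2, 4, 6, 8 and 24 h. Fragments identified by ESI ion-trap LC-MS on a C18 column with a formic acid/acetonitrile gradient, positive mode, m/z 100–2500.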

The test system of data set [5] is HT-29. The data set can be described thus: Cytostatic activity against human HT-29 cells compound incubated for 6 hrs followed by compound wash out measured after 72 hrs by MTT assay. In kind it is functional, cell-based. A digest of the protocol:
(§4)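 Cells plated at 5×10^3 per well and grown 24 h. Exposed 6 h to compound in serum-free RPMI-1640 (2.6×10^-4–10^2 µM, six parallels per concentration), washed twice, then cultured 72 h in serum-containing medium. MTT added at 367 µg/mL final for 3.5 h; crystals dissolved in DMSO; OD540 minus OD620 read. Cytostasis% = [1−(OD_treated/OD_control)]×100; IC50 taken from a sigmoidal fit. Three independent experiments, averaged.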
(In general: Formazan colour is commonly taken as a measure of viable cells.)

The nature of data set [6]: Drug metabolism in rat liver lysosomal homogenate after 2 hrs by LC-MS analysis. The class given is ADME, tissue-based. The conditions noted are these: tissue homogenate. A digest of the protocol: as §3
Data set [7] relates to MCF7. The data set can be described thus: Cellular uptake in human MCF7 cells at 20 uM after 6 hrs by flow cytometer. In kind it is ADME, cell-based. Conditions: mcf7, 6 h. The essentials:
as §1
(In flow cytometry, cells or beads pass a laser one at a time.)

Data set [8] has as its system HT-29. The data set can be described thus: Cellular uptake in human HT-29 cells after 6 hrs by flow cytometer. The conditions noted are these: ht-29, 6 h. In kind it is ADME, cell-based. The essentials:
(§5)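 Cells plated at 1 x 10^5 per well, grown 24 h at 37°C, then exposed to conjugate in serum-free medium (0.16–100 µM) for 6 h at 37°C. Cells detached with trypsin/EDTA, resuspended in FCS-free medium and analysed by flow cytometry. Read-out is the percentage of daunorubicin-positive living cells. Duplicate samples at each concentration; each experiment repeated twice.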

Data set [9] can be described thus: Metabolic stability in presence of alpha-chymotrypsin assessed as compound remaining after 6 hrs by LC-MS analysis.
The subject of data set [10] is MCF7. The data set can be described thus: Cellular uptake in human MCF7 cells after 6 hrs by flow cytometer. In kind it is ADME, cell-based. Conditions: mcf7, 6 h. A digest of the protocol: as §5
Data set [11] is described as follows: Metabolic stability in human serum assessed as alpha-chymotrypsin-mediated compound degradation after 4 hrs by LC-MS analysis. The class given is ADME, cell-free. Conditions: Tris-HCl/CaCl2 buffer; in the assay text read “in Tris-HCl/CaCl2 buffer” for “in human serum”; read-out: Drug degradation. A digest of the protocol: as §2
For data set [12], the system named is HT-29. The data set can be described thus: Cellular uptake in human HT-29 cells at 100 uM after 6 hrs by flow cytometer. The class given is ADME, cell-based. Conditions: ht-29, 6 h. The essentials:
as §1

Data set [13] concerns MCF7. The data set can be described thus: Cytostatic activity against human MCF7 cells compound incubated for 6 hrs followed by compound wash out measured after 72 hrs by MTT assay. The class given is functional, cell-based. The essentials:
as §4

In data set [14] the test system is HT-29. The data set can be described thus: Cellular uptake in human HT-29 cells at 20 uM after 6 hrs by flow cytometer. The class given is ADME, cell-based. The conditions noted are these: ht-29, 6 h. A digest of the protocol:
as §1

Regarding `COc1cccc2c1C(=O)c1c(O)c3c(c(O)c1C2=O)C[C@@](O)(/C(C)=N/OCC(=O)NCCCC[C@H](NC(=O)[C@H](Cc1c[nH]c2ccccc12)NC(=O)[C@H](CC(=O)O)NC(=O)[C@H](Cc1cnc[nH]1)NC(=O)[C@H](CCCCNC(=O)C(C)C)NC(=O)[C@H](Cc1c[nH]c2ccccc12)NC(=O)[C@H](Cc1cnc[nH]1)NC(=O)[C@@H]1CCC(=O)N1)C(=O)N1CCC[C@H]1C(=O)NCC(N)=O)C[C@@H]3O[C@H]1C[C@H](N)[C@H](O)[C@H](C)O1`, the Drug uptake is on record as 99.7% with MCF7 [1]; 93.3% in the data set on MCF7 [7]; “Dose-dependent effect” with HT-29 [8]; “Dose-dependent effect” with MCF7 [10]; 99.9% in the data set on HT-29 [12]; 96.9% in the data set with HT-29 [14]. The metabolised at 6 h in [2] turned out to be 90%. The figures for the Stability result (in [3]; in the data set with Serum) were “Stable” and “Unstable”, respectively. In addition, the Drug metabolism result in data set [4] and in [6] was “Active” in each case. Moreover, the IC50 (usually the midpoint of a concentration-inhibition curve) with HT-29 [5] came out at 2000 nM; in the data set with MCF7 [13], 2200 nM. In data set [9], the fraction remaining (commonly what is left of the initial amount, in per cent) at 6 h was 10%. The metabolised at 4 h in data set [11] was found to be 60%.
